Measurements: ChEMBL document CHEMBL1777764, “Synthesis and evaluation of 1-(1H-indol-3-yl)ethanamine derivatives as new antibacterial agents” (Bioorg Med Chem, 2011)
In brackets after ≈: the same amount, converted by molar mass.

Columns and labels:
Acinetobacter baumannii = assay: microbe, parasite or virus in culture; conditions: ATCC 19606 = CIP 70.34 = JCM 6841, 18 h
HCT-116 [1] = assay: Cytotoxicity against human HCT116 cells at 1 uM; type: cell-based; conditions: hct-116, 1 µM
Streptococcus pneumoniae [2] = assay: Antibacterial activity against Streptococcus pneumoniae ATCC 6303 after 18 hrs by broth microdilution method; type: functional; conditions: ATCC 6303, 18 h
Summary of the method: (§1)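 MIC by broth microdilution per ISO 20776-1:2006 and CLSI M07-A8. Inoculum 10^6 cfu/ml in Mueller-Hinton broth […]. Compound serially diluted, final 2 to 128 ug/ml, duplicate rows, no-drug growth control. Read after 18 h at 37 °C as lowest concentration fully inhibiting visible growth. At least two experiments.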

Staphylococcus aureus [3] = assay: Antibacterial activity against Staphylococcus aureus ATCC 6538 after 18 hrs by broth microdilution method; type: functional; conditions: ATCC 6538, 18 h
Summary of the method: (§2)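 MIC by broth microdilution per ISO 20776-1:2006 and CLSI M07-A8. Inoculum 10^6 cfu/ml in Mueller-Hinton broth with compound serially diluted, final concentrations 2 to 128 ug/ml, duplicate rows, no-drug growth control. Incubation 18 h at 37 °C. MIC taken as lowest concentration giving complete inhibition of visible growth. Each compound tested at least twice.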

MRC5 [4] = assay: Cytotoxicity against human MRC5 cells at 10 uM; type: cell-based; conditions: mrc5, 10 µM
Enterococcus faecium = assay: Antibacterial activity against Enterococcus faecium CIP 54.32 after 18 hrs by broth microdilution method; type: functional; conditions: CIP 54.32, 18 h
Summary of the method: (§3)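 Broth microdilution following ISO 20776-1:2006 and CLSI M07-A8, in Mueller-Hinton broth. Inoculum was 10^6 cfu/ml, with compound serial dilutions spanning 2 to 128 ug/ml and a compound-free growth control well. Plates were incubated 18 h at 37 °C. MIC was the lowest concentration giving complete inhibition of visible growth. Each compound was tested at least twice.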

Streptococcus agalactiae = assay: Antibacterial activity against Streptococcus agalactiae ATCC 12400 after 18 hrs by broth microdilution method; type: functional; conditions: ATCC 12400, 18 h
Summary of the method: as §3

HCT-116 [5] = assay: Cytotoxicity against human HCT116 cells at 10 uM; type: cell-based; conditions: hct-116, 10 µM
MRC5 [6] = assay: Cytotoxicity against human MRC5 cells at 1 uM; type: cell-based; conditions: mrc5, 1 µM
[7] = system: Staphylococcus epidermidis; assay: Antibacterial activity against Staphylococcus epidermidis CIP 103627 after 18 hrs by broth microdilution method; type: functional; conditions: CIP 103627, 18 h
Summary of the method: as §2

KB [8] = assay: Cytotoxicity against human KB cells at 1 uM; type: cell-based
Serratia marcescens = assay: microbe, parasite or virus in culture; conditions: CIP 103551, 18 h
Staphylococcus aureus [9] = assay: Antibacterial activity against Staphylococcus aureus ATCC 25923 after 18 hrs by broth microdilution method; type: functional; conditions: ATCC 25923, 18 h
Summary of the method: as §2

Staphylococcus aureus [10] = assay: Antibacterial activity against Staphylococcus aureus CIP 103428 after 18 hrs by broth microdilution method; type: functional; conditions: CIP 103428, 18 h
Summary of the method: as §2

Klebsiella pneumoniae = assay: microbe, parasite or virus in culture; conditions: ATCC 35657, 18 h
Streptococcus pneumoniae [11] = assay: Antibacterial activity against Streptococcus pneumoniae ATCC 49619 after 18 hrs by broth microdilution method; type: functional; conditions: ATCC 49619, 18 h
Summary of the method: as §1

Escherichia coli = assay: Antibacterial activity against Escherichia coli ATCC 25922 after 18 hrs by broth microdilution method; type: functional; conditions: ATCC 25922, 18 h
Summary of the method: as §3

Pseudomonas aeruginosa = assay: microbe, parasite or virus in culture; conditions: CIP 5933, 18 h
[12] = system: Staphylococcus epidermidis; assay: Antibacterial activity against Staphylococcus epidermidis ATCC 12228 after 18 hrs by broth microdilution method; type: functional; conditions: ATCC 12228, 18 h
Summary of the method: as §2

Staphylococcus aureus [13] = assay: Antibacterial activity against methicillin-resistant Staphylococcus aureus CIP 65.25 after 18 hrs by broth microdilution method; type: functional; conditions: CIP 65.25, 18 h
Summary of the method: as §3

Staphylococcus aureus [14] = assay: Antibacterial activity against Staphylococcus aureus ATCC 9144 after 18 hrs by broth microdilution method; type: functional; conditions: ATCC 9144, 18 h
Summary of the method: as §2

Staphylococcus aureus [15] = assay: Antibacterial activity against Staphylococcus aureus ATCC 29213 after 18 hrs by broth microdilution method; type: functional; conditions: ATCC 29213, 18 h
Summary of the method: as §2

KB [16] = assay: Cytotoxicity against human KB cells at 10 uM; type: cell-based
Staphylococcus aureus [17] = assay: Antibacterial activity against vancomycin intermediate Staphylococcus aureus […] after 18 hrs by broth microdilution method; type: functional
Summary of the method: as §3

Staphylococcus aureus [18] = assay: Antibacterial activity against methicillin-resistant Staphylococcus aureus ATCC 33592 after 18 hrs by broth microdilution method; type: functional; conditions: ATCC 33592, 18 h
Summary of the method: as §3

Streptococcus mitis = assay: Antibacterial activity against Streptococcus mitis CIP 103335 after 18 hrs by broth microdilution method; type: functional; conditions: CIP 103335, 18 h
Summary of the method: as §3, with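 “broth […].” for “broth.”, “read after” for “incubated”, “with no” for “giving complete inhibition of”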

Streptococcus pyogenes = assay: Antibacterial activity against Streptococcus pyogenes CIP 104226 after 18 hrs by broth microdilution method; type: functional; conditions: CIP 104226, 18 h
Summary of the method: as §3

Enterococcus faecalis = assay: Antibacterial activity against Enterococcus faecalis ATCC 29212 after 18 hrs by broth microdilution method; type: functional; conditions: ATCC 29212, 18 h
Summary of the method: as §3

Staphylococcus aureus [19] = assay: Antibacterial activity against Staphylococcus aureus CIP 65.6 after 18 hrs by broth microdilution method; type: functional; conditions: CIP 65.6, 18 h
Summary of the method: as §2

[20] = system: Staphylococcus epidermidis; assay: Antibacterial activity against Staphylococcus epidermidis CIP 81.55 after 18 hrs by broth microdilution method; type: functional; conditions: CIP 81.55, 18 h
Summary of the method: as §2

Enterobacter cloacae = assay: microbe, parasite or virus in culture; conditions: ATCC 13047, 18 h
Haemophilus influenzae = assay: Antibacterial activity against Haemophilus influenzae ATCC 49766 after 18 hrs by broth microdilution method; type: functional; conditions: ATCC 49766, 18 h
Summary of the method: as §3, with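 “broth […].” for “broth.”, “read after” for “incubated”, “with no” for “giving complete inhibition of”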

Structure (SMILES)	MIC (Acinetobacter baumannii) [µg/mL]	Activity (HCT-116 [1])	MIC (Streptococcus pneumoniae [2]) [µg/mL]	MIC (Staphylococcus aureus [3]) [µg/mL]	Activity (MRC5 [4])	MIC (Enterococcus faecium) [µg/mL]	MIC (Streptococcus agalactiae) [µg/mL]	MIC [7] [µg/mL]	MIC (Staphylococcus aureus [9]) [µg/mL]	MIC (Staphylococcus aureus [10]) [µg/mL]	MIC (Escherichia coli) [µg/mL]	MIC [12] [µg/mL]	MIC (Staphylococcus aureus [14]) [µg/mL]	MIC (Staphylococcus aureus [15]) [µg/mL]	MIC (Staphylococcus aureus [17]) [µg/mL]	MIC (Streptococcus mitis) [µg/mL]	MIC (Streptococcus pyogenes) [µg/mL]	MIC (Enterococcus faecalis) [µg/mL]	MIC (Staphylococcus aureus [19]) [µg/mL]	MIC [20] [µg/mL]	further results
Cl.Cl.NCC(NO)c1c[nH]c2ccc(Br)cc12 (stereo not given)	64	Non-toxic	64	16	Non-toxic	128	64	8	16	16	16	8	16	16	16	64	64	128	16	8	Activity (HCT-116 [5]): Non-toxic; Activity (MRC5 [6]): Non-toxic; Activity (KB [8]): Non-toxic; MIC (Serratia marcescens): 64 µg/mL; MIC (Klebsiella pneumoniae): 64 µg/mL; MIC (Streptococcus pneumoniae [11]): 64 µg/mL; MIC (Pseudomonas aeruginosa): 64 µg/mL; MIC (Staphylococcus aureus [13]): 16 µg/mL; Activity (KB [16]): Non-toxic; MIC (Staphylococcus aureus [18]): 16 µg/mL; MIC (Enterobacter cloacae): 64 µg/mL
Cl.Cl.NCC(NO)c1c[nH]c2cc(Br)ccc12 (stereo not given)	64	Non-toxic	64	16	Non-toxic	> 128	128	16	16	16	32	16	16	16	16	128	128	> 128	16	16	Activity (HCT-116 [5]): Non-toxic; Activity (MRC5 [6]): Non-toxic; Activity (KB [8]): Non-toxic; MIC (Serratia marcescens): 64 µg/mL; MIC (Klebsiella pneumoniae): 64 µg/mL; MIC (Streptococcus pneumoniae [11]): 64 µg/mL; MIC (Pseudomonas aeruginosa): 64 µg/mL; MIC (Staphylococcus aureus [13]): 16 µg/mL; Activity (KB [16]): Non-toxic; MIC (Staphylococcus aureus [18]): 16 µg/mL; MIC (Enterobacter cloacae): 64 µg/mL
O=C(O)c1cn(C2CC2)c2cc(N3CCNCC3)c(F)cc2c1=O [CIPROFLOXACIN]	–	–	–	0.5 (≈ 1.51 µM)	–	1 (≈ 3.02 µM)	0.25 (≈ 0.754 µM)	0.25 (≈ 0.754 µM)	0.5 (≈ 1.51 µM)	0.5 (≈ 1.51 µM)	0.064 (≈ 0.193 µM)	0.25 (≈ 0.754 µM)	0.5 (≈ 1.51 µM)	0.5 (≈ 1.51 µM)	32 (≈ 96.6 µM)	0.25 (≈ 0.754 µM)	0.25 (≈ 0.754 µM)	1 (≈ 3.02 µM)	0.5 (≈ 1.51 µM)	0.25 (≈ 0.754 µM)	MIC (Haemophilus influenzae): 0.5 µg/mL (≈ 1.51 µM)
Cl.Cl.NCC(NO)c1c[nH]c2cccc(Br)c12 (stereo not given)	> 128	Non-toxic	128	32	Non-toxic	> 128	128	32	32	32	128	32	32	32	32	128	128	> 128	32	32	Activity (HCT-116 [5]): Non-toxic; Activity (MRC5 [6]): Non-toxic; Activity (KB [8]): Non-toxic; MIC (Serratia marcescens): > 128 µg/mL; MIC (Klebsiella pneumoniae): > 128 µg/mL; MIC (Streptococcus pneumoniae [11]): 128 µg/mL; MIC (Pseudomonas aeruginosa): > 128 µg/mL; MIC (Staphylococcus aureus [13]): 32 µg/mL; Activity (KB [16]): Non-toxic; MIC (Staphylococcus aureus [18]): 32 µg/mL; MIC (Enterobacter cloacae): > 128 µg/mL
